From PubChem BioAssay AID463104 (Sanford-Burnham Center for Chemical Genomics, 2010)
Hit rate of the full screen: of about 330,000 compounds, about 1,100 (0.33%) were called active.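 The calls were made as follows: active = versus positive control, 20 µM dose yields 30% or more activation; inactive = the rest.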 The list comes from a sample in which actives are over-represented; it also holds similar structures and randomly drawn compounds.

Experiment: IRE1-XBP1 pathway stimulators – cell-based, CHO-XBP1 luciferase reporter, luminescence, uHTS, primary screen (AID 463104);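 also: 100% = tunicamycin at 10 µg/mL and 0% = DMSO only wells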
Details: IRE1-XBP1 UPR activation, at 20 µM, stronger effect = higher value, percent of tunicamycin response, DMSO as zero
Outline: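 Material – CHO cell line with stable XBP1 luciferase reporter · Buffer or medium – F12 plus 10% FBS · Compound – single point, 20 µM final compound, 1% DMSO · Schedule – 16-18 h cell attachment at 37 °C, then 6 h compound exposure · Signal – Steady-Glo luminescence read · Benchmarks – high control tunicamycin 10 µg/mL final, low control DMSO vehicle only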

SMILES	activation
Nc1nc(COC(=O)CCC(=O)c2ccc(Cl)cc2)nc(Nc2ccccc2)n1	1.72% (inactive)
COc1ccc(C(=O)OCC(=O)N2CC(=O)Nc3ccccc32)cc1Br	0.2% (inactive)
COCCCNC(=O)[C@H]1N2C(=O)c3ccccc3C2SC1(C)C (stereo partly specified)	5.98% (inactive)
COc1cc(C(=O)NC2CCN(C)CC2)ccc1Nc1ncc2c(n1)N(C1CCC(O)CC1)CCC(=O)N2C (stereo unspecified)	-2.3% (inactive)
COc1ccccc1N=Cc1c(O)c2ccccc2oc1=O	120% (active)
CC(Cc1cccs1)N(Cc1ccc(Cl)cc1)C(=O)c1ccncc1 (stereo unspecified)	-2.77% (inactive)
CC1CCCCC12NC(=O)N(CC(=O)N1CCN(c3ccccc3)CC1)C2=O (stereo unspecified)	-1.08% (inactive)
COc1ccc(CNC(=O)/C(C#N)=C/c2cccc(OC)c2OC)cc1	36.8% (active)
CCC1CCC/C1=N\NC(=O)c1ccc(Cl)cc1 (stereo unspecified)	2.16% (inactive)
Cc1ccnc2nc(C(=O)Nc3nnc(-c4ccccc4)o3)nn12	2.49% (inactive)
C=CCNc1nc(N)c([N+](=O)[O-])c(NC2CCCCC2)n1	32% (active)
Cc1cc(NC(=O)CSc2nnc(-c3ccco3)n2N)no1	1.89% (inactive)
COCCCNc1nc2c(-c3cccc(C)c3)nnn2c2ccc(Cl)cc12	26.4% (inactive)
CCn1c2ccccc2c2cc(NC(=S)N3CCOCC3)ccc21	-1.32% (inactive)
Cc1noc(C)c1CSCC(=O)N(CCC(C)C)c1c(N)n(Cc2ccccc2)c(=O)[nH]c1=O	-4.01% (inactive)
CN(C)CCCN(C(=O)c1ccc(S(=O)(=O)N2CCCc3ccccc32)cc1)c1nc2ccc(F)cc2s1	20.8% (inactive)
CCOc1ccc(NS(=O)(=O)c2ccc(C(=O)NCC(c3ccccc3OC)N3CCCC3)cc2)cc1 (stereo unspecified)	-3.45% (inactive)
C=CCNC(=O)c1ccccc1NC(=O)c1ccc(Cl)c(S(=O)(=O)Nc2cccc(C)c2C)c1	0.62% (inactive)
CCc1nc(C)cn1S(=O)(=O)c1cc([N+](=O)[O-])ccc1Cl	45.1% (active)

SMILES	activation
CS(=O)(=O)N(CC(=O)N/N=C/c1ccccn1)c1ccc(Oc2ccccc2)cc1	1.21% (inactive)
N#Cc1ccc(Oc2ccc(C(F)(F)F)cc2NC(=O)c2ccc(F)cc2)cc1	0.22% (inactive)
CSc1ncc(Sc2ccccc2)c(C(=O)O)n1	-3.45% (inactive)
Cc1ccc(CS(=O)(=O)CCC(=O)NCc2ccc(F)cc2)cc1	-1.62% (inactive)
Cc1ccc(CC2S/C(=C(/C#N)C(=O)N3CCOCC3)N(c3ccccc3)C2=O)cc1 (stereo unspecified)	-1.89% (inactive)
CCOC(=O)c1c(NC(=O)c2ccc(S(=O)(=O)N(C)CC3CCCO3)cc2)sc2c1CC(C)(C)NC2(C)C (stereo unspecified)	-6.05% (inactive)
CCOC(=O)c1c(NC(=O)CCl)sc(C(=O)N(CC)CC)c1C	11.5% (inactive)
COc1ccc(-c2nc3ccccc3n2CCC(C)C)cc1OC	-2.77% (inactive)
O=C(/C=C/c1ccccc1)c1ccccc1O	78.8% (active)
O=S(=O)(/N=C(/Nc1ccccn1)c1ccccc1)c1ccc(Cl)cc1	0.4% (inactive)
CCCCN(CC)C(=S)Nc1ccc2nc3n(c(=O)c2c1)CCCCC3	1.45% (inactive)
CC1(C)Cc2ccccc2-c2[nH]c(=S)[nH]c(=O)c21	-3.14% (inactive)
Cc1ccc(S(=O)(=O)c2nnn3c2nc(N2CCN(c4ccccn4)CC2)c2ccccc23)cc1	-2.5% (inactive)
CCc1nc(C)cn1S(=O)(=O)c1cc(OC)c(C)cc1C	-2.38% (inactive)
CCOc1ccc2nc(Cl)c(C3CC(c4ccccc4)=NN3C(=O)c3cccs3)cc2c1 (stereo unspecified)	51.3% (active)
Cc1ccc(C)c(N2CCN(C(=O)CCCCCn3c(=S)[nH]c4ccc(N5CCOCC5)cc4c3=O)CC2)c1	-5.18% (inactive)
CC(=O)Nc1ccc(CC#N)cc1	-1.91% (inactive)
Cc1nc2c(ncn2-c2ccccc2)c(=O)n1NC(=O)CN1CCCC1	0.65% (inactive)
Cc1ccc(C)c(NC(=O)c2ccc3nccnc3c2)c1	0.85% (inactive)

SMILES	activation
Cc1cccc(NC(=O)CN2CCN(C(=O)C3CCN(C(=O)/C=C/c4ccccc4)CC3)CC2)c1C	-2.16% (inactive)
Cc1cccc(Nc2nc3c(S(=O)(=O)c4ccccc4)nnn3c3ccccc23)c1C	94% (active)
CCN1C(=O)N[C@@H](c2ccccc2)[C@H](C(C)=O)[C@H]1C	34.5% (active)
O=C(N/C(=C/c1ccc(Cl)cc1)C(=O)N1CCCCC1)c1ccco1	-3.57% (inactive)
CCCCCC(=O)NC(=S)NNC(=O)c1ccc([N+](=O)[O-])cc1	1.01% (inactive)
O=C(CCCCCn1c(=S)[nH]c2cc3c(cc2c1=O)OCO3)N1CCN(c2ccc(F)cc2)CC1	38.5% (active)
CN1CCN(CCCNC(=O)c2ccc(/C=C3\Oc4ccccc4N(Cc4ccc(Cl)cc4)C3=O)cc2)CC1	13.7% (inactive)
CCC1CCCCN1S(=O)(=O)Cc1ccccc1Cl (stereo unspecified)	-1.25% (inactive)
CCOC(=O)C1=C(O)/C(=C/c2ccc(OCC(=O)Nc3ccc(C)cc3)cc2)N=C1C	51.4% (active)
NC(=O)Nc1ccc(C(=O)OCC(=O)NC2CCCc3ccccc32)cc1 (stereo unspecified)	-2.79% (inactive)
CCCc1nc2ccccc2c(=O)n1/N=C/c1ccc(O)c(O)c1	40.8% (active)
O=C(NCc1ccccc1Cl)NC(=O)c1csc([N+](=O)[O-])c1	-1.89% (inactive)
CC(C)c1nccn1S(=O)(=O)c1cc([N+](=O)[O-])ccc1Cl	0.9% (inactive)
CC(=O)C1(C)N(O)C(C)(C)C(c2cccs2)=[N+]1[O-] (stereo unspecified)	-1.47% (inactive)
CN(c1cccc(NC(=O)c2ccc(CN3CCc4ccccc4C3)cc2)c1)S(C)(=O)=O	-1.68% (inactive)
COC(=O)c1c(NC(=O)CN2CCN(S(=O)(=O)c3ccccc3[N+](=O)[O-])CC2)sc2c1CCC(C)C2 (stereo unspecified)	-0.95% (inactive)
CC12CN(NC(=O)c3ccc(Cl)cc3)C3(C#N)CC1CCC23C (stereo unspecified)	-2.37% (inactive)
O=c1c2ccccc2nc2n1C(CSCc1cccc(C(F)(F)F)c1)CS2 (stereo unspecified)	-4.03% (inactive)
